From PubChem BioAssay
DENV2 CPE rescue: inhibitors of DENV2 cytopathic effect; 350,000 compounds, 1.7% hits; CPE inhibition, % at 9.99 µM; DENV2-infected cells, cytopathic effect rescue, plate reader; in the data active = CPE inhibition above about 20%, passing the limit was not always enough; inconclusive = no clear call, values can overlap the other calls; tested in BHK-21 cells;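 also: 0% = median of neutral control wells and 100% = median of positive control wells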
E-sel inducer: induces E-selectin expression in human endothelial cells; P16581; HUVEC E-selectin immunofluorescence imaging; normalized: neutral wells 0, TNF-alpha wells 100; activation, % at 7.58 µM; 260,000 compounds, 0.37% hits; AID 686992;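 active = mean E-selectin-positive cell signal at least 10% of the positive control, reached in at least 60% of replicates, without over 20% cell loss; inconclusive = no rule given, readout overlaps actives, possibly toxicity-flagged; inactive = the rest, including those meeting only one limit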
Target sequence (P16581 whole entry, looked up): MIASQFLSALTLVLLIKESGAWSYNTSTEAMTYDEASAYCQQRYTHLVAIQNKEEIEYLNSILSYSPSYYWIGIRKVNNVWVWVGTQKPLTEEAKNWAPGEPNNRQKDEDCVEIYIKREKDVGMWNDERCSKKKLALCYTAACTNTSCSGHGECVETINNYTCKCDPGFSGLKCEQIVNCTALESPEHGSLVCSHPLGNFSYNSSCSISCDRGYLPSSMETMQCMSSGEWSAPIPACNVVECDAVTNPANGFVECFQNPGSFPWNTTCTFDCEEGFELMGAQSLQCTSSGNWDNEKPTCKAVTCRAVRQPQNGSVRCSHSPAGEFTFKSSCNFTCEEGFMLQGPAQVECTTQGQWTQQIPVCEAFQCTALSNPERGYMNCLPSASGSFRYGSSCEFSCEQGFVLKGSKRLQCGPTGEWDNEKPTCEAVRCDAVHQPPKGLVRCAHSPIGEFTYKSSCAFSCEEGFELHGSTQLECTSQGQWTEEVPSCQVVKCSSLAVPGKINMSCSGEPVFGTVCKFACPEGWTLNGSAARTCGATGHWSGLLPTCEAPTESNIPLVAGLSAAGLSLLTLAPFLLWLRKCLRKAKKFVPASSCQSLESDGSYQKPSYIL
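Read-out: % PE-positive cells | Test system: HUVEC | Doses: One compound dose added by pin transfer | Buffer or medium: EGM-2 over gelatin coat | Signal: Immunofluorescence imaging | Benchmarks: TNF-alpha, DMSO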
Statin myotox sup: protects C2C12 myotubes from simvastatin toxicity; 330,000 compounds, 0.78% hits; rescue of ATP level, % at 7.49 µM; ATP luminescence, 48 h; scaled: DMSO 0, geranylgeraniol control 100;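 active = mean ATP rescue above about 67%, or every replicate alone reaching that limit, limit read from the data, passing the limit was not always enough; inconclusive = no clear call, values can overlap the other calls; inactive = mean under the limit and some replicate under it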;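 also: myotubes were challenged with 10 µM simvastatin during compound exposure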
Numbers without * were called inactive; ? = inconclusive; . = not tested or not shown. This is a sample that favours compounds with a hit; in the whole collection about 2.2% have one here.

SMILES	DENV2 CPE rescue	E-sel inducer	Statin myotox sup
COc1ccc(CN=C(C#N)C2=C(O)c3ccccc3C2=O)cc1	-3	.	.
Cc1noc(C)c1S(=O)(=O)Nc1ccc2c(c1)CC(=O)N([C@@H](C)CO)C[C@@H](C)[C@H](CN(C)C(=O)NC1CCCCC1)O2	22*	7	2
CNC[C@H]1OCCCC[C@H](C)Oc2ccc(NS(=O)(=O)c3ccc(OC)cc3)cc2C(=O)N([C@@H](C)CO)C[C@H]1C	3	0	0
COc1cccc(-c2ccc(C3[C@H]4CNC[C@@H]3N4C(=O)Nc3ccc4c(c3)OCO4)cc2)c1 (some centres undefined)	19	0	.
CC(C)NC(=O)N(C)C[C@H]1OCCCC[C@@H](C)Oc2ccc(NC(=O)NC3CCCCC3)cc2C(=O)N([C@H](C)CO)C[C@@H]1C	2	0	-15
COc1ccc(CN(C)C[C@@H]2OCCCC[C@@H](C)Oc3ccc(NS(=O)(=O)c4cccs4)cc3C(=O)N([C@H](C)CO)C[C@@H]2C)cc1	-11	0	.
COc1ccc(CNC(=O)C[C@@H]2C=C[C@@H](NC(=O)c3ccc4c(c3)OCO4)[C@H](CO)O2)cc1	44*	0	8
CCOC(CNc1cc(C)nc2c(-c3ccccc3OC)c(C)nn12)OCC	6	1	-10
COc1ccccc1NC(=O)N[C@H]1CC[C@@H](CCNS(=O)(=O)c2ccc(Cl)cc2)O[C@H]1CO	20*	0	5
CNC[C@@H]1Oc2cc(-c3cccc(C(=O)N(C)C)c3)ccc2S(=O)(=O)N([C@@H](C)CO)C[C@H]1C	5	0	-8
c1cncc(Oc2cccc(Oc3cccnc3)c2)c1	.	.	108*
CC1CCCCN1Cc1c(O)ccc2c(=O)c(-c3ccc(Cl)cc3)coc12 (centres undefined)	2	.	-12
CC(OC(=O)C1=COCCO1)C(=O)Nc1ccc(Cl)cn1 (centres undefined)	70*	1	28
CN(C)CC(=O)N1CC2(C1)[C@H](c1ccccc1)[C@@H](CO)N2C(=O)C1CCCC1	-1	0	.
COC(=O)c1cc(OC)c(OC)cc1NC(=O)Nc1cccc(C(C)=O)c1	0	.	114*
O=C(O)CSc1nc(C(F)(F)F)cc(=O)n1-c1ccccc1	.	.	5
C[C@@H]1CN([C@@H](C)CO)C(=O)c2cccc(NS(=O)(=O)c3ccccc3)c2O[C@@H]1CN(C)Cc1ccc(Oc2ccccc2)cc1	-7	0	10
COCC(=O)Nc1ccc2c(c1)OC[C@@H](C)N(C(=O)COC)C[C@H](C)[C@H](OC)CN(C)C2=O	10	0	-26
O=C(NCC(F)(F)F)C1C(=O)Nc2ccccc2C(=O)N1C1CCCC1 (centres undefined)	-21	1	.
C[C@H](CO)N1C[C@H](C)[C@H](CN(C)C)Oc2cc(C#CC3CCCC3)ccc2S1(=O)=O	59*	0	19
COc1ccc(S(=O)(=O)N(C)C[C@@H]2Oc3ccc(NS(C)(=O)=O)cc3CC(=O)N([C@@H](C)CO)C[C@@H]2C)cc1	12	.	0
CN(C)CC(=O)Nc1ccc2c(c1)[C@@H]1C[C@@H](CC(=O)NCCc3ccccc3)O[C@@H](CO)[C@@H]1O2	-1	0	-1
C[C@H]1CN([C@@H](C)CO)C(=O)c2cc(NC(=O)CCC(F)(F)F)ccc2O[C@H]1CN(C)Cc1ccc(C(F)(F)F)cc1	?	19	4
CNC(=O)C[C@@H]1CC[C@@H]2[C@H](COc3ccc(NC(=O)c4ccc(F)c(F)c4)cc3C(=O)N2C)O1	97*	0	2
O=C(Cc1ccc2c(c1)OCO2)NN=Cc1ccc([N+](=O)[O-])o1	61*	1	8
SMILES	DENV2 CPE rescue	E-sel inducer	Statin myotox sup
COc1ccc(NC(=O)N(C)C[C@H]2Oc3c(NS(=O)(=O)c4cn(C)cn4)cccc3C(=O)N([C@@H](C)CO)C[C@@H]2C)cc1	26*	39*	.
Cc1cccc(S(=O)(=O)N2CC[C@@H]3[C@H](CO)Nc4ccc(-c5ccccc5F)cc4[C@@H]32)c1	-8	1	7
COc1ccc(CN2C[C@@H](C)[C@@H](OC)CN(C)C(=O)c3cc(NC(=O)c4nc5ccccc5s4)ccc3OC[C@H]2C)cc1	-1	0	27
C[C@H](CO)N1C[C@H](C)[C@H](CN(C)Cc2ccc3c(c2)OCO3)Oc2c(NC(=O)c3ccc(-c4nccs4)cc3)cccc2C1=O	-3	4	-36
CN(C)S(=O)(=O)N1CCC(Oc2ccc(C(=O)N3CCCCCC3)cc2)CC1	5	1	-7
S=C(SSC(=S)N1CCOCC1)N1CCOCC1	24*	0	.
C[C@@H]1CN([C@@H](C)CO)C(=O)c2cc(NC(=O)Nc3cccc4ccccc34)ccc2O[C@H]1CN(C)CC1CCCCC1	34*	20	4
N#CCCN1CCN(CCC#N)CC1	.	.	5
C[C@H]1CN([C@@H](C)CO)C(=O)c2cc(NC(=O)C3CCCCC3)ccc2O[C@H]1CN(C)Cc1ccc(C(=O)Nc2ccccc2N)cc1	-2	29*	.
CO[C@H]1CN(C)C(=O)c2ccc(NS(=O)(=O)CC(F)(F)F)cc2OC[C@@H](C)N(C(=O)NC(C)C)C[C@H]1C	.	0	3
